The target in one test is T1, Histone deacetylase 8 (Homo sapiens, UniProt Q9BY41).
T1 sequence (Q9BY41 whole entry): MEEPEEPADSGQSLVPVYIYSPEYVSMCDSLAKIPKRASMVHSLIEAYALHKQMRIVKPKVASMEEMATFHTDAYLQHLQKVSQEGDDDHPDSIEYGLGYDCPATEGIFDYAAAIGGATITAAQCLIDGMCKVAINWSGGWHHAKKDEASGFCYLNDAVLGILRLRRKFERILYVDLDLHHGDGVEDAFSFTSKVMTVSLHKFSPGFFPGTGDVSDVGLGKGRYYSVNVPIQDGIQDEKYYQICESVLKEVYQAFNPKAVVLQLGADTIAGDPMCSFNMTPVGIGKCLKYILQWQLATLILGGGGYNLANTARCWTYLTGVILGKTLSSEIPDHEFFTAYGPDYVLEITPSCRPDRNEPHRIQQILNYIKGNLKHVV
The experiment in a line: Inhibition of recombinant HDAC8 assessed as inhibition of fluorogenic aminocoumarin release from substrate by trypsin-coupled biochemical assay. In a few lines: (§1)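 Trypsin-coupled fluorogenic assay. Substrate is an acetylated lysine tripeptide amide-linked to aminocoumarin (AMC). HDAC deacetylation allows trypsin to release AMC, and the fluorescence increase is read. Compound was tested at various concentrations and normalized to a DMSO control. IC50 was derived by non-linear regression fit.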

In another test the target is Histone deacetylase 4 (Homo sapiens, UniProt P56524). The experiment in a line: Inhibition of recombinant HDAC4 assessed as inhibition of fluorogenic aminocoumarin release from substrate by trypsin-coupled biochemical assay. The gist of the method: as §1
Histone deacetylase 4, sequence (P56524 whole entry): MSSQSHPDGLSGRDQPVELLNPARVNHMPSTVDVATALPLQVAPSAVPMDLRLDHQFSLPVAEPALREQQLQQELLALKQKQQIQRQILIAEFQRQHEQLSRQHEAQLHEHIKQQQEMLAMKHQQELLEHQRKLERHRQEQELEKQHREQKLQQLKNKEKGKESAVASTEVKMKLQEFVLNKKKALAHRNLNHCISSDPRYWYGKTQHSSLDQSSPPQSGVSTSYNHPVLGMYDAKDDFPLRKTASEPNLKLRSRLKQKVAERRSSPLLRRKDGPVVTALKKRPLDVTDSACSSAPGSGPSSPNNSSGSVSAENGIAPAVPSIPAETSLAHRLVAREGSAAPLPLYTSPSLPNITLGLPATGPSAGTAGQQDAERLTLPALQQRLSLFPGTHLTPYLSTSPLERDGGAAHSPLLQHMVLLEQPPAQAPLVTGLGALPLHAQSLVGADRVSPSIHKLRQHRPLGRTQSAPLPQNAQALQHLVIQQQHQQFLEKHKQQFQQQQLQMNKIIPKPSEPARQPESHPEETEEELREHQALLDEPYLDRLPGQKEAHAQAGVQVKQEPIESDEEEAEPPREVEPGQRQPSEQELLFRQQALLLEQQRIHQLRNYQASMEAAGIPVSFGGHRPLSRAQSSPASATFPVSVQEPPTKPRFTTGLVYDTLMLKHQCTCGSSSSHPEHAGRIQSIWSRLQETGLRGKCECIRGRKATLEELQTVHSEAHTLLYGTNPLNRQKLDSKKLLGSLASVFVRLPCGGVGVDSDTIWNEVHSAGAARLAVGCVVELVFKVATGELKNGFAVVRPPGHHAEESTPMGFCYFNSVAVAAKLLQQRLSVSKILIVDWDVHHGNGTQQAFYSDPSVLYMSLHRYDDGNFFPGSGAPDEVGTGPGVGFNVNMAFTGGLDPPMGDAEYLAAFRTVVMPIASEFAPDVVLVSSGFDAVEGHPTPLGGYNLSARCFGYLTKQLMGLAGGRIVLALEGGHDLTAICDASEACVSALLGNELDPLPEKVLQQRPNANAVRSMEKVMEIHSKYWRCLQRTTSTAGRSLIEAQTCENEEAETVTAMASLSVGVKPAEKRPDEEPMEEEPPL
The next test has as its target Histone deacetylase 5 (Homo sapiens, UniProt Q9UQL6). The experiment in a line: Inhibition of recombinant HDAC5 assessed as inhibition of fluorogenic aminocoumarin release from substrate by trypsin-coupled biochemical assay. In a few lines:
as §1

The target in another test is Histone deacetylase 9 (Homo sapiens, UniProt Q9UKV0). The experiment in a line: Inhibition of recombinant HDAC9 assessed as inhibition of fluorogenic aminocoumarin release from substrate by trypsin-coupled biochemical assay. The gist of the method: as §1
Histone deacetylase 9, sequence (Q9UKV0 whole entry): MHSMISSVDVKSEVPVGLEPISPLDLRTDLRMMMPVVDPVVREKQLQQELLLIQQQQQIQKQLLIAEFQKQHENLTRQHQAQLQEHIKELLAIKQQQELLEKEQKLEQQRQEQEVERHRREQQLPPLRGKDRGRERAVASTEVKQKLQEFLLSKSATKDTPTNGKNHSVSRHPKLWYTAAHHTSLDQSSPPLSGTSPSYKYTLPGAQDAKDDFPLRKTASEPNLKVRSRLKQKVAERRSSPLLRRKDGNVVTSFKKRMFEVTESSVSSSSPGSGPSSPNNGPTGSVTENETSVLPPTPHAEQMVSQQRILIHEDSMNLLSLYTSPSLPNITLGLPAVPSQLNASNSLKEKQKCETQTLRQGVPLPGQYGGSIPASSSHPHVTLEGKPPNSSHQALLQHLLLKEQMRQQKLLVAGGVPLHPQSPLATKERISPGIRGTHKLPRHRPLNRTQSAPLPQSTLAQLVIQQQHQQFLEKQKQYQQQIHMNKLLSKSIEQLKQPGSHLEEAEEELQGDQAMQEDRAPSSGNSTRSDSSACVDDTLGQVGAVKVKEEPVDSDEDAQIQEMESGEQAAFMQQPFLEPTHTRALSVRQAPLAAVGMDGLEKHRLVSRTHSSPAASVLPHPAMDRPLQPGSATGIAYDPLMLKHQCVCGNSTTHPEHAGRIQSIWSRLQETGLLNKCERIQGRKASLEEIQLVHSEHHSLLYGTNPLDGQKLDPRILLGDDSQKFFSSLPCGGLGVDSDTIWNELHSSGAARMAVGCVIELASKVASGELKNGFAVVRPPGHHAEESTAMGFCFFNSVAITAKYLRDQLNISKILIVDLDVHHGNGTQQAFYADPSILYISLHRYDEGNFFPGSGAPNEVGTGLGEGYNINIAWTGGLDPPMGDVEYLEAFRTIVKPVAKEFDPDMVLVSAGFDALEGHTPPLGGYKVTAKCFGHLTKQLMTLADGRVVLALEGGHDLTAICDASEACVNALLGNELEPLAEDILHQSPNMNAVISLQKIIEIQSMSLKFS
The next test deals with Histone deacetylase 3 (Homo sapiens, UniProt O15379). The experiment in a line: Inhibition of recombinant HDAC3 assessed as inhibition of fluorogenic aminocoumarin release from substrate by trypsin-coupled biochemical assay. The gist of the method: as §1
Histone deacetylase 3, sequence (O15379 whole entry): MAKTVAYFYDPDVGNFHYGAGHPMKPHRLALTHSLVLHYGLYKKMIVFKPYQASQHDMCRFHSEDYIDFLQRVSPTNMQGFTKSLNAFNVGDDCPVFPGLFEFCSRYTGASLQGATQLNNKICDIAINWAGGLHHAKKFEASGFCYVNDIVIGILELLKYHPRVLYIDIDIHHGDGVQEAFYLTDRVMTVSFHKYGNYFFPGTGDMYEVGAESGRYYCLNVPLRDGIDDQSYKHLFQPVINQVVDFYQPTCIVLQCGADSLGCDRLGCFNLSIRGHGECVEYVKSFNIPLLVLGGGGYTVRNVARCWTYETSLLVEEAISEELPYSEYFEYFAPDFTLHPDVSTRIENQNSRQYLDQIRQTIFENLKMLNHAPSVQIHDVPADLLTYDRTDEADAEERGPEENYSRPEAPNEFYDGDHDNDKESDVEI
In test [1] the target is T2, Histone deacetylase 2 (Homo sapiens, UniProt Q92769). The experiment in a line: Inhibition of recombinant HDAC2 assessed as inhibition of fluorogenic aminocoumarin release from substrate by trypsin-coupled biochemical assay.
T2 sequence (Q92769 whole entry): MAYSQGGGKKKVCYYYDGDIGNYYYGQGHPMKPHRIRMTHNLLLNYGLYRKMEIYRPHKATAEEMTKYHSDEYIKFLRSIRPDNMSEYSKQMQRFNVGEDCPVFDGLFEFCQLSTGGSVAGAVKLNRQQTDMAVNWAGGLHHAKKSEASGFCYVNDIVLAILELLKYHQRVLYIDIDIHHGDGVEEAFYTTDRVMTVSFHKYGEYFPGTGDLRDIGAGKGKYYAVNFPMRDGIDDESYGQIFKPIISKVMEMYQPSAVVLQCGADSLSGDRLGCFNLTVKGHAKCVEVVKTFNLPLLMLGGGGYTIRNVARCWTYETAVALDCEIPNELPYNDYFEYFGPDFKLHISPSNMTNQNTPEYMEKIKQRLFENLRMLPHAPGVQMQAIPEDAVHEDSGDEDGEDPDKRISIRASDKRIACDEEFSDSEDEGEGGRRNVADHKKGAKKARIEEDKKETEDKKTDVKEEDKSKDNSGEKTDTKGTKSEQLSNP
The target in a further test is Histone deacetylase 1 (Homo sapiens, UniProt Q13547). The experiment in a line: Inhibition of recombinant HDAC1 assessed as inhibition of fluorogenic aminocoumarin release from substrate by trypsin-coupled biochemical assay. In a few lines:
as §1

Test [2] deals with T2, Histone deacetylase 2. The experiment in a line: Competitive inhibition of HDAC2 active site at 1 to 100 uM by Lineweaver-Burk plot. In a few lines: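 Lysine-deacetylation inhibition mode on HDAC2. Several inhibitor concentrations were tested with substrate at 10 times above and below the HDAC2 Km. The trypsin-coupled AMC fluorescence read-out was analysed by Lineweaver-Burk plot.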

The target of test [3] is T3, Protein deacetylase HDAC6 (Homo sapiens, UniProt Q9UBN7).
T3 sequence (Q9UBN7 whole entry): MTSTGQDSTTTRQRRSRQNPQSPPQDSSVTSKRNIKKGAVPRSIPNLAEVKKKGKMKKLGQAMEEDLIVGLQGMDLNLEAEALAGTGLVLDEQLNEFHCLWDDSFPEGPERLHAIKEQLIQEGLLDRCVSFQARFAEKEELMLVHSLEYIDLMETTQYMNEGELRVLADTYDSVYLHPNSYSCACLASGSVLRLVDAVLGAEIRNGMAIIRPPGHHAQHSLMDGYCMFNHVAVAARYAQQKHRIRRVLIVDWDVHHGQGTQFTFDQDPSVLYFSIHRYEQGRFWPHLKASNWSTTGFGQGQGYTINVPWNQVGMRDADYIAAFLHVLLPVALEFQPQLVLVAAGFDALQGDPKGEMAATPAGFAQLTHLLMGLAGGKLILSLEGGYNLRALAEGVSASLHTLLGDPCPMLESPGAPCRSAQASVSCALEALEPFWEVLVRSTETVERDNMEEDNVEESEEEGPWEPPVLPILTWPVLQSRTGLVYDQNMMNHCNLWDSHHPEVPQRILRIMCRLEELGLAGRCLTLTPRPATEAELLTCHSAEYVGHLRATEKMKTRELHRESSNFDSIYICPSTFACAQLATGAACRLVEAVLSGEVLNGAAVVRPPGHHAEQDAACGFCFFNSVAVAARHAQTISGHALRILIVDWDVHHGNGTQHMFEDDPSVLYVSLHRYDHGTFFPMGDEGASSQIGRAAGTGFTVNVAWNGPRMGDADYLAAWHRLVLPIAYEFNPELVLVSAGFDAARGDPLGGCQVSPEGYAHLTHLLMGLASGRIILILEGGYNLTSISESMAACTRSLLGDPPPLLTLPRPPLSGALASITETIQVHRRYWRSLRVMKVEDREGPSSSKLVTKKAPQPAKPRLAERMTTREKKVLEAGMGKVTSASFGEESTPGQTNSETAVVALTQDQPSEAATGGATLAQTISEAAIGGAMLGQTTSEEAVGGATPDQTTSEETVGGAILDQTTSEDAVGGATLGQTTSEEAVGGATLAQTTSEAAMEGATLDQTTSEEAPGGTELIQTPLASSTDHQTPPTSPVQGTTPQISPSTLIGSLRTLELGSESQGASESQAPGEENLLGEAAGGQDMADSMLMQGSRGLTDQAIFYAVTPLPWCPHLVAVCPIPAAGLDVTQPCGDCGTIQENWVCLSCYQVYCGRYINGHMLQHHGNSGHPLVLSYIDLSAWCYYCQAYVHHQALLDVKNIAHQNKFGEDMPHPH
The experiment in a line: Inhibition of recombinant HDAC6 assessed as inhibition of fluorogenic aminocoumarin release from substrate by trypsin-coupled biochemical assay. The gist of the method: as §1

For a further test, the target named is T4, Histone deacetylase 7 (Homo sapiens, UniProt Q8WUI4).
T4 sequence (Q8WUI4 whole entry): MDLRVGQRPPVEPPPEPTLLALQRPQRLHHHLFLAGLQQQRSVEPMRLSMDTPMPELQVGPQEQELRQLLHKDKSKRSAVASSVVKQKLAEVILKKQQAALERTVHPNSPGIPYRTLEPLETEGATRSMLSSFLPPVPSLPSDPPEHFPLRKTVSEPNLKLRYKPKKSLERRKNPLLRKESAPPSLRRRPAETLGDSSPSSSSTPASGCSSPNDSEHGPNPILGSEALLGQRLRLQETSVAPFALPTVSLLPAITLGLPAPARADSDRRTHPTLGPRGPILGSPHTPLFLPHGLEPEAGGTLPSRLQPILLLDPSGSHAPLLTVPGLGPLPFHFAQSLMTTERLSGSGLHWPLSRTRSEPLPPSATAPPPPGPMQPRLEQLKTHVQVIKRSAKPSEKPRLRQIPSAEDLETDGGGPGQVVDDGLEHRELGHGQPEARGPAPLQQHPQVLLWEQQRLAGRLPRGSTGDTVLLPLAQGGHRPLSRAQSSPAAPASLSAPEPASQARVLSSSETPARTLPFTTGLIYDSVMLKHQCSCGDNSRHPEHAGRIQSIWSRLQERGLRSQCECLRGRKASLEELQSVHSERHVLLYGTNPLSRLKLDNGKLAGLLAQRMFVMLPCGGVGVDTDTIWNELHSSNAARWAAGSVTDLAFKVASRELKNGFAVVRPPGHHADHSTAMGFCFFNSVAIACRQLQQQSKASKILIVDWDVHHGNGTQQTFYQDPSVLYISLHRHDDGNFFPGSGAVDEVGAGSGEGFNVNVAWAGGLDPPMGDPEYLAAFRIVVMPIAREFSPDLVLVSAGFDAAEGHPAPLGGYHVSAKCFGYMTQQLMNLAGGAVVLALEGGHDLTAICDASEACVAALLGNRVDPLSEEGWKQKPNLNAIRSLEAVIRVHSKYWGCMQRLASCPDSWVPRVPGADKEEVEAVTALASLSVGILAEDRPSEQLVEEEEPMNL
The experiment in a line: Inhibition of recombinant HDAC7 assessed as inhibition of fluorogenic aminocoumarin release from substrate by trypsin-coupled biochemical assay.

Calls of active or inactive are those of the source. No cut-off for these calls is given here.

Histone deacetylase 1, sequence (Q13547 whole entry): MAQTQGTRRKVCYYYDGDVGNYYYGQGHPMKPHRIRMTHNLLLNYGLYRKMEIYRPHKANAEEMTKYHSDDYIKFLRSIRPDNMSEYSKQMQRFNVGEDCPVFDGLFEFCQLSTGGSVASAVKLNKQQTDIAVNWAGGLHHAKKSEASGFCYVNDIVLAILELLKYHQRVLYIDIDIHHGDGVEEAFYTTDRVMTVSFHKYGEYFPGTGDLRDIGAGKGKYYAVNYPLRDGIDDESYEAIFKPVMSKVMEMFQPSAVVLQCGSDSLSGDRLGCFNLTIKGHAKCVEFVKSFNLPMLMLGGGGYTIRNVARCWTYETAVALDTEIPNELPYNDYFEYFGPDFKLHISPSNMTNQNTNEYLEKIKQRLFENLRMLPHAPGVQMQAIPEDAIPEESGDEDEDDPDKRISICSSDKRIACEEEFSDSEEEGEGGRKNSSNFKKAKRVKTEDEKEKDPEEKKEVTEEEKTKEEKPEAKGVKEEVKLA
Histone deacetylase 5, sequence (Q9UQL6 whole entry): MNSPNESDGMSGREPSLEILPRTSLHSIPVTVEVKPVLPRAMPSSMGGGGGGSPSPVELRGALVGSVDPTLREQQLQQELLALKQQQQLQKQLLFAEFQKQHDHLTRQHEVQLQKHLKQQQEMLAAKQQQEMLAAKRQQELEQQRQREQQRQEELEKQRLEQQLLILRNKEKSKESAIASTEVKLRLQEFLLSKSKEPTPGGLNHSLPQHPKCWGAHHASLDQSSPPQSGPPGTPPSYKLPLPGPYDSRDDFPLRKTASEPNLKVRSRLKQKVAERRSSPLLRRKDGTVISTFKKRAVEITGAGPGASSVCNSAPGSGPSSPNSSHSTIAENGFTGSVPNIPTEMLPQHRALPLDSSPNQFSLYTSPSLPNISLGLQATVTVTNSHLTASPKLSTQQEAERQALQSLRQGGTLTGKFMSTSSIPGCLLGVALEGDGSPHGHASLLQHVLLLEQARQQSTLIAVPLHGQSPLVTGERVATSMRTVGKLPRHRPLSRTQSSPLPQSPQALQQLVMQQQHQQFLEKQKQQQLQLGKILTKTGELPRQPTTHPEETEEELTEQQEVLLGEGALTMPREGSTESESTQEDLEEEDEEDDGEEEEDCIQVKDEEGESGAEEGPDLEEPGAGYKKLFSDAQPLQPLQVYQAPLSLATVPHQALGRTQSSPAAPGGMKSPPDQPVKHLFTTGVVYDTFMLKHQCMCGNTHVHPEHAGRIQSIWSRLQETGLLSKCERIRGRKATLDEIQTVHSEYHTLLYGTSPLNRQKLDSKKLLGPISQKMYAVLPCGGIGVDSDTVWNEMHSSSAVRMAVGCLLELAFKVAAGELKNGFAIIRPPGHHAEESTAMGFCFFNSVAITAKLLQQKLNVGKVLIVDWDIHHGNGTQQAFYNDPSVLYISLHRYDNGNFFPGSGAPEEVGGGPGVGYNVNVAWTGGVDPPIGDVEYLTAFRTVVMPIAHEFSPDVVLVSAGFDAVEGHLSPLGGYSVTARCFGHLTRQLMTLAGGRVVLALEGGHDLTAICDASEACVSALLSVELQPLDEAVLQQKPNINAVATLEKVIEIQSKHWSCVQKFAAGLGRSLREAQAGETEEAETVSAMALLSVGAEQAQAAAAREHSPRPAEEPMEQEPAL

In general, IC50 refers to the midpoint of a concentration-inhibition curve. In the case of `CC(=O)Nc1ccc(C(=O)CSc2nc(C)cc(O)n2)cc1`, the half-maximal inhibitory concentration (IC50) is 23.9 µM on Histone deacetylase 8; 32.5 µM at Histone deacetylase 4; 27.9 µM at Histone deacetylase 5; 74.1 µM on Histone deacetylase 9; 15.2 µM at Histone deacetylase 3; 18.9 µM on Histone deacetylase 2 [1]. Besides, the IC50 came to 16.4 µM on Histone deacetylase 1 and 11.2 µM in test [3]. In addition, the inhibition entry on Histone deacetylase 2 [2] was “Active”.

As for `COc1cc(C)nc(SCC(=O)c2ccc(NC(C)=O)cc2)n1`, the 50% inhibitory concentration (IC50) on Histone deacetylase 7, on Histone deacetylase 8, at Histone deacetylase 4, at Histone deacetylase 5, on Histone deacetylase 9 and on Histone deacetylase 3 was above 100 µM in each case. The concentration for half-maximal inhibition (IC50) (on Histone deacetylase 2 [1]; on Histone deacetylase 1; in test [3]) was above 100 µM throughout.

On to `Cc1cc(=O)[nH]c(SCC(=O)c2ccc(C(C)(C)C)cc2)n1`, for which the 50% inhibitory concentration (IC50) at Histone deacetylase 7 was above 100 µM; at Histone deacetylase 8, above 100 µM; on Histone deacetylase 4, above 100 µM; at Histone deacetylase 5, 94.3 µM; on Histone deacetylase 9 it was above 100 µM; on Histone deacetylase 3 it was above 100 µM. The half-maximal inhibitory concentration (IC50) (at Histone deacetylase 2 [1]; at Histone deacetylase 1; in test [3]) was above 100 µM throughout.

Source of the values: ChEMBL document CHEMBL1800036, “A novel HDAC inhibitor with a hydroxy-pyrimidine scaffold” (Bioorg Med Chem Lett, 2011).
